Laboratory results from ChEMBL document CHEMBL1687717 (Antimicrob Agents Chemother, 2008).
The source made the active and inactive calls. The calls are words filed in the database; no cut-off is given here.

Key:
[1] = Effect on growth of vaginal Lactobacillus flora in rhesus monkey administered twice daily dose of 5% compound-formulated gel for first 8 weeks followed by 3-weeks rest period and subsequent once daily dose for […] measured 6 months post dose; details: in vivo, topical_or_ocular, 4383 h
How it was run: (§1)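 Rhesus macaques (9 on GML, 3 on vehicle per time point) received 1 ml intravaginal gel containing 50 mg GML in K-Y warming gel, or vehicle gel, by needleless syringe. Dosing was twice daily for 8 weeks, then 3 weeks of rest, then once daily for 11 weeks. Vaginal swabs were taken 1 h post-dose, held at 4°C, serially diluted in Todd-Hewitt broth and plated on chocolate agar at 37°C in 7% CO2.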

[2] = test system: Haemophilus; experiment: Bactericidal activity against Haemophilus at >=20 ug/ml; format: functional, organism-based
[3] = test system: Rhesus monkey; experiment: Toxicity in rhesus monkey assessed as induction of vaginal inflammation administered twice daily dose of 5% compound-formulated gel for first 8 weeks followed by 3-weeks rest period and subsequent once daily dose for […] measured 6 months post dose by extensive colposcopy; format: organism-based, Macaca mulatta; details: in vivo, topical_or_ocular, 4383 h
[4] = test system: Staphylococcus aureus; experiment: Growth inhibition of Staphylococcus aureus MN8 using 5% compound-formulated gel after 24 hrs; format: functional, organism-based
How it was run: (§2)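 Agar disk test: paper disks carrying 30 µl of 5% GML in K-Y warming gel were placed on Todd-Hewitt agar lawns of about 10^6 L. crispatus or S. aureus MN8. Plates were incubated overnight at 37°C in 7% CO2 and scored for visible growth inhibition around the disks. Done in quadruplicate.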

[5] = test system: Staphylococcus; experiment: Effect on growth of vaginal coagulase negative staphylococci flora in rhesus monkey administered twice daily dose of 5% compound-formulated gel for first 8 weeks followed by 3-weeks rest period and subsequent once daily dose for […] measured 6 months post dose; format: functional, organism-based; how it was run: as §1
[6] = test system: Helicobacter; experiment: Bactericidal activity against Helicobacter at >=20 ug/ml; format: functional
[7] = test system: Lactobacillus crispatus; experiment: Suppression of cell viability loss of Lactobacillus crispatus in stationary phase culture at 100 ug/ml after 48 hrs
[8] = Effect on growth of Lactobacillus crispatus using 5% compound-formulated gel after 24 hrs; how it was run: as §2
[9] = Effect on lactic acid production in Lactobacillus crispatus at 50 ug/ml after 8 to 24 hrs; format: ADME
How it was run: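 Todd-Hewitt broth cultures of L. crispatus were started at 3.0 x 10^6/ml with or without nonformulated GML at 50 µg/ml and incubated at 37°C with shaking. Culture pH was measured on samples removed at set times as an acid-production read-out.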

[10] = test system: Gardnerella; experiment: Bactericidal activity against Gardnerella at >=20 ug/ml; format: functional
[11] = Effect on growth of Lactobacillus crispatus at 20 ug/ml after 24 hrs
How it was run: (§3)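 L. crispatus grown in Todd-Hewitt broth flasks at 37°C with shaking, with or without nonformulated GML at 20, 50 or 100 µg/ml. The starting inoculum was 3.0 x 10^6/ml. Samples were taken over 24 h for CFU plate counts.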

[12] = test system: Lactobacillus crispatus; experiment: Suppression of cell viability loss of Lactobacillus crispatus in stationary phase culture at 100 ug/ml after 48 hrs; format: functional
How it was run: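 Stationary-phase L. crispatus broth cultures were incubated a further 48 h at 37°C without GML or with GML at 100 µg/ml. Viable counts were then determined by plating.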

[13] = Effect on growth of Lactobacillus crispatus at 50 ug/ml after 24 hrs; how it was run: as §3
[14] = test system: Rhesus monkey; experiment: Toxicity in rhesus monkey assessed as induction of vaginal mucosal lesions administered twice daily dose of 5% compound-formulated gel for first 8 weeks followed by 3-weeks rest period and subsequent once daily dose for […] measured 6 months post dose by extensive colposcopy; format: organism-based, Macaca mulatta; details: in vivo, topical_or_ocular, 4383 h
[15] = test system: Staphylococcus aureus; experiment: Inhibition of Staphylococcus aureus MN8 infection induced IL-8 production in human HVEC assessed as at 100 ug/ml by enzyme-linked immunosorbent assay; format: functional, organism-based
How it was run: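 Human vaginal epithelial cells in keratinocyte serum-free medium without antibiotics were seeded 2–3 days beforehand in 96-well plates. S. aureus MN8 was grown overnight in Todd-Hewitt broth, washed and resuspended in PBS at pH 7.2. Cells received 10^6–10^8 CFU in triplicate, with or without GML at 100 µg/ml, for 6 h. IL-8 was measured by ELISA.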

[16] = test system: Human immunodeficiency virus 1; experiment: Antiviral activity against HIV1 infected in human T cells assessed as inhibition of viral infection at 100 ug/mL; format: functional, organism-based; details: T-cell

With `CCCCCCCCCCCC(=O)OCC(O)CO` (stereo unspecified) [GLYCEROL MONOLAURATE] the Activity [1] was “Non-toxic”, the inhibition [2] was “Active” and the Activity [3] was “Non-toxic”. For the same molecule, the “growth inhibition (GI)” value [4] was “Active”, the Activity [5] was “Non-toxic” and the inhibition [6] was “Active”. For the same molecule, the Activity [7] was “Active”, the Activity [8] was “Non-toxic” and the Activity [9] was “Non-toxic”. For the same molecule, the inhibition [10] was “Active”, the Activity [11] was “Non-toxic” and the Activity [12] was “Active”. The Activity [13] was “Non-toxic”, the Activity [14] was “Non-toxic” and the inhibition [15] was “Active”. For the same molecule, the inhibition [16] was “Active”.
